Results on two compounds are retold here after ChEMBL document CHEMBL1944509, “Methyl-monofluorination of ibuprofen selectively increases its inhibitory activity toward cyclooxygenase-1 leading to enhanced analgesic activity and reduced gastric damage in vivo” (Bioorg Med Chem Lett, 2011).

Data set [1] has as its system Mus musculus. Nature of the data set: Analgesic activity in Swiss albino mouse assessed as inhibition of acetic acid-induced writhing at 30 mg/kg, ig administered 1 hr before acetic acid challenge measured 10 mins post acetic acid challenge. Format: functional. The following applies: po, route intragastric. In a few lines: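 Male Swiss albino mice (22–24 g), three groups, n = 8; drug suspended in 0.5% CMC given i.g. (0.3 ml/10 g) 1 h before i.p.-unspecified injection of 1% (v/v) acetic acid at 0.1 ml/10 g. Writhes counted for 10 min starting 10 min after acetic acid; activity as percent decrease in writhing versus vehicle control; mean ± SEM, ANOVA then t-test.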

For data set [2], the system named is Nucleic Acid. Description: Ratio of drug level in brain to plasma in ICR mouse at 5 mg/kg, iv after 4 hrs by HPLC/MS/MS analysis. Format: ADME, organism-based. The arrangement: dose 5 mg/kg, route intravenous.
Data set [3] concerns Nucleic Acid. Nature of the data set: Ratio of drug level in brain to plasma in ICR mouse at 10 mg/kg, po after 6 hrs by HPLC/MS/MS analysis. The class given is ADME, organism-based. The arrangement: dose 10 mg/kg, route oral.
Data set [4] can be described thus: Clearance in ICR mouse at 5 mg/kg, iv. The class given is ADME, organism-based. The arrangement: dose 5 mg/kg, route intravenous. The following applies: in vivo.
Data set [5] can be described thus: Apparent half life in ICR mouse at 5 mg/kg, iv. Format: ADME, organism-based. Also noted: dose 5 mg/kg, route intravenous. The following applies: in vivo, read-out: t1/2(app) (converted).
Data set [6] has as its system Rattus norvegicus. Description: Gastrointestinal toxicity in Wistar rat assessed as ulcerogenic effect at 108.8 mg/kg, po measured after 17 hrs post treatment (Rvb =0.50 +/- 0.41). Format: organism-based. The arrangement: dose 108.8 mg/kg, route oral. The conditions noted are these: in vivo. In a few lines:
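Wistar rats, 150–200 g, eight per group, fasted at least 8 h with water ad libitum. Drug is given orally as a 0.5% CMC suspension at 10 ml/kg; controls get 0.5% CMC. Food is returned after 30 min. At 17 h rats are killed with CO₂ and stomachs removed. Damage score is the summed lesion lengths in mm per rat; mean ± SEM.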

In data set [7] the target is T1, Prostaglandin G/H synthase 2 (Homo sapiens, UniProt P35354).
T1 sequence (P35354 whole entry): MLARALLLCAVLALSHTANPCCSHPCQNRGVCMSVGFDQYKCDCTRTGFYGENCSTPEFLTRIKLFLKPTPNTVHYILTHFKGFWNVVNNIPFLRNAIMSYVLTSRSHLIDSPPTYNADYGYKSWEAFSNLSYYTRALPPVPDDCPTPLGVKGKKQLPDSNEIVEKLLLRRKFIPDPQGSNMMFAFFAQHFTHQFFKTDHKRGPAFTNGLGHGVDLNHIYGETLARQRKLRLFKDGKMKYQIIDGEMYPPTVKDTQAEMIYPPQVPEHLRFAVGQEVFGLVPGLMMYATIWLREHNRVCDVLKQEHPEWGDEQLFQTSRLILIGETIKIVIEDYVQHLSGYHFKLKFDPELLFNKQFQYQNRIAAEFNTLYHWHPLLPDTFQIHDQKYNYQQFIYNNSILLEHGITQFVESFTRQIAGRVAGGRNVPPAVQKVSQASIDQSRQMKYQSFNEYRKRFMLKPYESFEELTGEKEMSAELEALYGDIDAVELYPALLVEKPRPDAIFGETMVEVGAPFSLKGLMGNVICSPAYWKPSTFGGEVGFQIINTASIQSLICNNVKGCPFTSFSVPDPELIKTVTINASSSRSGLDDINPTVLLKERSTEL
Nature of the data set: Inhibition of COX2 in LPS-stimulated and PMA-treated human U937 cells assessed as PGE2 production after 15 mins by ELISA. The class given is cell-based, U-937. On the technique in general: ELISA stands for enzyme-linked immunosorbent assay.

Data set [8] has as its target Prostaglandin G/H synthase 1 (Homo sapiens, UniProt P23219). Nature of the data set: Ratio of ibuprofen IC50 to compound IC50 for human COX1 in HEL 92.1.7 cells.

A word on the inhibition in vivo: it is the change of the read-out against control, counted positive when it falls. Turning to `CC(C)Cc1ccc([C@H](C)C(=O)O)cc1` [DEXIBUPROFEN], the inhibition in vivo at 30 mg/kg in data set [1] was 68.7%. The BPR in data set [2] was 0.044 mL/g; in data set [3] it was 0.036 mL/g.

For orientation: clearance means a measure of how efficiently the substance is removed, as volume per time. One may read the IC50 as the concentration at which inhibition is half-maximal. In data set [4], `CC(C)Cc1ccc([C@H](CF)C(=O)O)cc1` gave a clearance of 3.5 mL/min/kg. The half-life in data set [5] was 52.8 min. Further, in data set [6], the Activity entry was “Toxic”. Further, in data set [7], the IC50 was determined as 530 nM. Also, the Ratio IC50 in data set [8] was 80.
